# Screening results: PubChem BioAssay, several laboratories
# Rows were chosen to be rich in hits. Some 6.6% of all compounds tested hit in one or more screens of this group.
# Fibroblast inh: blocks proliferation of human lung fibroblasts; LL 47 human lung fibroblast viability, ATP luminescence; hits give low values; viability, % at 10 µM; hit rate 1.1% among 85,000; AID 719;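 active = viability at or below 50% in the single dose screen; inactive = viability above 50%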;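 also: compound exposure lasted 72 h before the ATP readout; 100% = median luminescence of untreated cell-only wells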
#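 Benchmarks: Cell-only wells, no compound | Test system: LL 47 human lung fibroblasts, passage 12 or lower | Input: 1,150 cells/well | Measured by: CellTiter-Glo luminescence measuring cellular ATP | Medium: IMEM, 15% FBS supplement | Schedule: Overnight attachment after seeding, then 72 h compound exposure at 37 °C | Doses: Compound addition at 0.1% DMSO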
# HUVEC inhibit: inhibitors of human endothelial cell proliferation | HUVEC proliferation, CellTiter-Glo luminescence, 72 h; hits give low values | viability, % at 10 µM (by protocol) | hit rate 1.1% among 86,000 | AID 648;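 active = viability at or below 30%; inactive = viability above 30%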;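 also: 100% = median luminescence of DMSO-only cell control wells on each plate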
# H69AR growth 86K: growth inhibitors of human H69AR lung tumor cells; H69AR lung tumor viability, ATP luminescence, 72 h; hits give low values; viability, % at 10 µM; hit rate 6% among 85,000; AID 598;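 active = viability at or below 40%; inactive = viability above 40%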;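 also: multidrug resistant small cell line overexpressing MRP-1 efflux transporter; 100% = mean luminescence of untreated control wells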
# Jurkat tox 60K: cytotoxicity toward Jurkat cells | Jurkat E6.1 viability, ATP luminescence, 48 h | inhibition, % at 4 µM | hit rate 1.2% among 56,000;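 active = inhibition above the mean inhibition of all tested compounds plus 3 SD, cut at about 28% in these data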
# The depositor's hits bear a star; · = not tested or not shown.
SMILES,Fibroblast inh,HUVEC inhibit,H69AR growth 86K,Jurkat tox 60K
COc1ccc(S(=O)(=O)NCCc2csc(-c3cccnc3)n2)cc1,102,105,95,·
Brc1ccc(-c2nc(N/N=C/c3cccnc3)c3ccccc3n2)cc1,60,61,11*,·
O=C(Nc1ccc2nc(-c3ccco3)c(-c3ccco3)nc2c1)NC1CC1,108,72,41,·
Cn1c(=O)c2c(ncn2CC(O)CO)n(C)c1=O (centres undefined),89,98,97,·
COc1cc(-c2nnn(CC(=O)N3CCOCC3)n2)cc(OC)c1OC,105,104,96,·
CCOC(=O)Cn1c(=O)oc2cc(S(=O)(=O)Nc3ccc(N(CC)CC)cc3C)ccc21,6.0*,2.4*,94,-4
O=C(Nc1ccc2c(c1)OCO2)NC1(C(F)(F)F)Oc2ccccc2O1,93,80,26*,·
COc1ccc(OC)c(S(=O)(=O)Nc2cccc(F)c2)c1,95,96,95,·
Cc1cc(NCCCN2CCOCC2)n2nc(C)c(-c3ccc(F)cc3)c2n1,80,73,15*,7
CC1(C)CCCN(C(=O)c2coc(=O)c(Br)c2)C1,98,86,7.0*,-7
CCc1nc(Nc2ccc3c(c2)OCCO3)c2oc3ccccc3c2n1,89,40,38*,·
CN1C(=O)Cc2cc(S(=O)(=O)N3CCOCC3)ccc21,94,93,104,-2
Cn1c(=O)c2cc(S(=O)(=O)N3CCN(c4cccc(C(F)(F)F)c4)CC3)ccc2n(C)c1=O,58,68,25*,·
O=S(=O)(NCc1ccccc1)c1ccc(S(=O)(=O)N2CCCCC2)cc1,98,91,82,0
Cc1ccc(-n2c(Cc3cccs3)nnc2SCC(=O)Nc2ccc(F)c(F)c2)cc1,4.0*,86,77,·
CCOC(=O)N1CCC(NC(=O)c2cc(C)c3c(C)nn(-c4ccccc4)c3n2)CC1,95,85,22*,6
Cc1cc(=O)n2[nH]c(C)c(-c3ccc(Cl)cc3)c2n1,78,71,36*,-4
Cc1cccc(-n2nc3c(c2NC(=O)CCC2CCCCC2)CS(=O)C3)c1C (centres undefined),90,104,92,0
NC(=O)C1CCN(c2nc(C3CC3)nc3c2nnn3Cc2ccccc2)CC1,94,93,78,-2
C=CCn1c(SCC(=O)Nc2ccccc2OC)nc(O)c(CC)c1=O,108,92,92,-3
COc1nc(Nc2ccc(O)cc2)nc(OC(C(F)(F)F)C(F)(F)F)n1,92,95,87,9
CCCCOc1c(Br)cc(/C=N/O)cc1OCC,89,21*,2.0*,·
CCOC(=O)CC(=O)CSc1nc2ccc(C)cc2cc1C#N,96,100,3.2*,12
Cc1ccc(S(=O)(=O)Cc2ccc(C(=O)N3CCCC3)o2)cc1,98,97,90,8
CCCCOc1ccc(-c2nc(=S)[nH][nH]2)cc1,106,80,19*,·
SMILES,Fibroblast inh,HUVEC inhibit,H69AR growth 86K,Jurkat tox 60K
Cc1ccc2[nH]c3c(c2c1)CN(C(=O)CN1CCN(c2cccc(C)c2C)CC1)CC3,106,69,42,4
Cc1ccc(-c2nc3ccccc3[nH]2)cc1NC(=O)c1ccco1,107,96,·,5
O=C(COC(=O)c1n[nH]c2ccccc12)NC(=O)NC12CC3CC(CC(C3)C1)C2,81,69,17*,1
N#C/C(=C/c1ccc(Br)o1)C(N)=O,96,87,33*,·
CCOC(=O)c1c(C)[nH]c(C(=O)Cn2nnc(-c3ccccc3)n2)c1C,80,81,61,-6
CCOC(=O)Cc1csc(NC(=O)CCCCCN2C(=O)c3cccc4cccc(c34)C2=O)n1,55,52,41,·
COC(=O)CSc1nc2cc(C)ccc2cc1C#N,·,81,78,-5
CC(C)(C)c1cc(NCCCn2ccnc2)n2ncc(-c3ccc(Cl)cc3)c2n1,45*,8.7*,5.2*,·
O=C(Nc1nc(-c2ccccc2)cs1)C1COc2ccccc2O1 (centres undefined),111,94,97,·
COC(=O)c1ccc(CSc2nnc(NC(=O)c3cc4c(s3)CCCC4)s2)cc1,106,78,7.6*,·
COC(=O)COc1ccc(S(=O)(=O)Nc2ccc3c(c2)OCCO3)cc1Cl,24*,28*,83,6
CCOC(=O)/C(=C\c1cccnc1)C(=O)c1cc(C(C)=O)c(Nc2ccccc2)s1,19*,4.1*,1.8*,·
Cc1ccc(NC(=O)CSc2nnc([C@@H]3CCCN3C(=O)OC(C)(C)C)o2)c(C)c1,103,99,35*,-8
CCCCCCCCOC(=O)CCn1[nH]c(=O)c2ccccc2c1=O,90,89,94,·
CCCc1nc2oc3c(N4CCNCC4)ncnc3c2c2c1CCCC2,84,67,7.0*,0
CC(=O)Nc1cc2c(=O)n(Cc3ccccc3)c(C)nc2cc1N1CCOCC1,103,97,99,7
CCn1c(SCC(=O)c2ccc(O)c(O)c2)nnc1-c1ccccc1OC,79,76,36*,6
O=C(CSc1ncnc2c1cnn2-c1ccccc1)Nc1ccc2c(c1)OCO2,93,76,37*,-10
CSc1nnnn1-c1cccc(O)c1,100,93,100,4
O=C(Nc1cccc(NC(=O)c2ccc(-c3ccc(Br)cc3)o2)c1)c1ccco1,70,54,35*,·
COc1ccc2cc(C(c3nnnn3Cc3ccc(F)cc3)N3CCCCCC3)c(=O)[nH]c2c1 (centres undefined),98,92,37*,4
CCOc1cc(NC(=O)c2cnccn2)c(OCC)cc1NC(=O)c1ccc(OC)cc1,98,85,79,-7
O=C(Nc1ccc(N2CCCC2)c(Cl)c1)c1cccnc1,93,69,60,·
COCCNC(=O)CSc1nc2ccccc2c2nc(C)nn12,100,92,83,-5
COC(=O)C1=C(C)NC(=O)NC1c1ccc(OCC(=O)N2CCCCC2)cc1 (centres undefined),99,96,93,-1
SMILES,Fibroblast inh,HUVEC inhibit,H69AR growth 86K,Jurkat tox 60K
COC(=O)c1c(-c2ccc(Br)cc2)noc1N,80,89,29*,·
CCOc1cc(CNn2nnnc2N)cc(Cl)c1OCC(=O)NC(C)(C)C,101,93,85,·
Nc1nonc1-c1nc2ccccc2n1Cc1ccccc1,62,54,17*,89*
CCOc1ccccc1-c1nc(-c2ccc(NC(=O)Cc3ccccc3OC)cc2)no1,106,97,90,0
COc1ccc(C2=NOC(C(=O)NCc3ccc(F)cc3)C2)cc1OC (centres undefined),46*,47,28*,93*
Nc1nc(-c2ccccc2)nc(-c2ccccc2O)n1,·,·,·,0
Cc1ccc(NC(=O)Cn2cnc3sc(C(=O)NCCN(C)C)c(C)c3c2=O)cc1Cl,58,8.3*,72,·
CC(=O)c1c(C)[nH]c(C(=O)CSc2nnc(-c3ccccc3)n2Cc2ccc3c(c2)OCO3)c1C,82,13*,20*,·
COCCCN1C(=O)c2[nH]nc(-c3ccccc3O)c2C1c1ccc(Cl)cc1 (centres undefined),89,89,·,20
CCOC(=O)c1ccccc1NS(=O)(=O)c1ccc(C)cc1,88,74,11*,·
